# Experimental data published in ChEMBL document CHEMBL1130122, “Synthesis, biological evaluation, and structure-activity relationships of 3-acylindole-2-carboxylic acids as inhibitors of the cytosolic phospholipase A2” (J Med Chem, 1997).
# Tests used:
# Bos taurus = organism: Bos taurus; assay: The cell lytic potency at a compound concentration of 33 uM in bovine platelets was determined; assay type: functional
# In short: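 Turbidimetric lysis assay in bovine platelets. ETYA, then compound or DMSO solvent, then platelet suspension and CaCl2 at 37 °C. The suspension was diluted with PBS and absorbance read at 800 nm; lysis lowers absorbance. Platelets were stored at +4 °C and used within 36 h of isolation.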
# [1] = test system: Cytosolic phospholipase A2 (Bos taurus); assay: Inhibitory activity against cPLA2 (cytosolic Phospholipase A2) by measuring the calcium ionophore A-23,187-induced arachidonic acid release from bovine platelets; Not active at highest conc tested 33 uM
# [2] = molecular target: T1, Cytosolic phospholipase A2 (Bos taurus, UniProt A4IFJ5); assay: Inhibitory activity against cPLA2 (cytosolic Phospholipase A2) by measuring the calcium ionophore A-23,187-induced arachidonic acid release from bovine platelets; assay type: functional
# T1 sequence (A4IFJ5 whole entry): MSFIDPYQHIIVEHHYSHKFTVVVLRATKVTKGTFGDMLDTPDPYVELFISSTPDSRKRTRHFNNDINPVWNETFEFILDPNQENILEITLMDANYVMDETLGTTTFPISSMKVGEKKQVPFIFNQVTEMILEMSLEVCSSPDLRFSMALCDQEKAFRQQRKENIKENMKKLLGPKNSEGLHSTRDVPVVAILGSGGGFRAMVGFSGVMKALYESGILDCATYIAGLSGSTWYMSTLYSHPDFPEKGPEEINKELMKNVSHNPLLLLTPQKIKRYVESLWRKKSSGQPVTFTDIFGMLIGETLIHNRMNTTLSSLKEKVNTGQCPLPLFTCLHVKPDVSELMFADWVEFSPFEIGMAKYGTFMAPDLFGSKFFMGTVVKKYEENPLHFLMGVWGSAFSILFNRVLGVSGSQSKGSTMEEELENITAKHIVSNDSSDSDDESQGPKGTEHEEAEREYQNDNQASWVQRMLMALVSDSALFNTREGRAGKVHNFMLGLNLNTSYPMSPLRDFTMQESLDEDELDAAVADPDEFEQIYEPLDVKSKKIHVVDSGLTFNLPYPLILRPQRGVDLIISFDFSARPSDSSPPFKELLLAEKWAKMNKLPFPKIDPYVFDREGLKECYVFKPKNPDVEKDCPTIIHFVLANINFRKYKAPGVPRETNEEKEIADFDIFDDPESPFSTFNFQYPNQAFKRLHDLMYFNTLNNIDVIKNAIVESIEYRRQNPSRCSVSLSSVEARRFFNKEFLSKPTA
# In short: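 Intact bovine platelets stimulated with calcium ionophore A23187 in the presence of ETYA, which blocks arachidonic acid metabolism. Compound or solvent control was added to ETYA, then platelet suspension and CaCl2 at 37 °C. Released arachidonic acid was measured by HPLC/UV. IC50 was read graphically as the mean of at least two independent experiments. Platelets were stored at +4 °C and used within 36 h of isolation.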
# [3] = test system: Cytosolic phospholipase A2 (Bos taurus); assay: Inhibitory activity against cPLA2 (cytosolic Phospholipase A2) by measuring the calcium ionophore A-23,187-induced arachidonic acid release from bovine platelets at a compound conc of 33 uM
SMILES,Lysis (Bos taurus),IC50 [1],IC50 [2],inhibition [3]
CCCCCCCCCCCCCCCCCC(=O)c1c(C(=O)O)[nH]c2ccccc12,0%,Not Active,–,–
CCCCCCCCCCCC(=O)c1c(C(=O)O)n(C)c2cc(Cl)ccc12,26%,–,9 µM,–
CCCCCCCCCCCC(=O)c1c(C(=O)O)n(CCOc2ccc(C(=O)O)cc2)c2ccccc12,0%,–,0.5 µM,–
CCCCCCCCCCCCCCCCCC(=O)c1c(CC(=O)O)n(C)c2ccccc12,0%,–,> 33 µM,–
CCCCCCCC(=O)c1c(C(=O)O)n(C)c2ccccc12,0%,–,> 33 µM,30%
CCCCCCCCCCCCOc1cccc(C(=O)c2c(C(=O)O)n(C)c3ccccc23)c1,26%,–,7 µM,–
CCCCCCCCCCOc1ccc(CC(=O)c2c(C(=O)O)n(C)c3ccccc23)cc1,38%,–,7 µM,–
CCCCCCCCCCCCCCCCCC(=O)c1c(CC(=O)O)[nH]c2ccccc12,0%,Not Active,–,–
CCCCCCCCCCOc1ccccc1CC(=O)c1c(C(=O)O)n(C)c2ccccc12,37%,–,7 µM,–
CCCCCCCCCCCC(=O)c1c(C(=O)O)n(CCCCCCCCC(=O)O)c2ccccc12,0%,–,1.6 µM,–
CCCCCCCCCCCC(=O)c1c(C(=O)O)n(C)c2ccc(O)cc12,0%,–,10 µM,–
CCCCCCCCCCCC(=O)c1c(C(=O)O)n(Cc2cccc(/C=C/C(=O)O)c2)c2ccccc12,0%,–,5.3 µM,–
CCCCCCCCCCOc1cccc(CCC(=O)c2c(C(=O)O)n(C)c3ccccc23)c1,14%,–,11 µM,–
CCCCCCCCCCCCOc1ccc(C(=O)c2c(C(=O)O)n(C)c3ccccc23)cc1,19%,–,7 µM,–
CCCCCCCCCCOc1ccc(CCC(=O)c2c(C(=O)O)n(C)c3ccccc23)cc1,0%,–,10 µM,–
CCCCCCCCCCCC(=O)c1c(C(=O)O)n(C)c2ccccc12,0%,–,8 µM,–
CCCCCCCCCCCC(=O)c1c(C(=O)O)n(Cc2ccc(CCC(=O)O)cc2)c2ccccc12,0%,–,4 µM,–
CCCCCCCCCCCC(=O)c1c(C(=O)O)n(Cc2cccc(CCC(=O)O)c2)c2ccccc12,0%,–,4.3 µM,–
CCCCCCCCCCCC(=O)c1c(C(=O)O)n(CCOc2cccc(C(=O)O)c2)c2ccccc12,0%,–,1.9 µM,–
CCCCCCCCCCCC(=O)c1c(C(=O)O)n(C)c2ccc(Cl)cc12,14%,–,8 µM,–
CCCCCCCCCCCC(=O)c1c(C(=O)O)n(C)c2ccc(F)cc12,0%,–,11 µM,–
CCCCCCCCCCCC(=O)c1c(C)c(C)n(C)c1C(=O)O,0%,–,11 µM,–
CCCCCCCCCCCCCCCCCC(=O)c1c(C(=O)O)n(CCCCCCCC)c2ccccc12,0%,–,–,–
CCCCCCCCCCCCCCCCCC(=O)c1c(C(=O)O)n(CCCCCCCCCCCC)c2ccccc12,0%,–,–,–
CCCCCCCCCCCCCCCCCC(=O)c1c(C(=O)OCC)n(C)c2ccccc12,0%,Not Active,–,–

SMILES,Lysis (Bos taurus),IC50 [1],IC50 [2],inhibition [3]
CCCCCCCCCCOc1cccc(CC(=O)c2c(C(=O)O)n(C)c3ccccc23)c1,21%,–,10 µM,–
CCCCC/C=C\C/C=C\C/C=C\C/C=C\CCCC(=O)C(F)(F)F [ARACHIDONYL TRIFLUOROMETHYLKETONE],31%,–,11 µM,–
CCCCCCCCCCCCCCCCCC(=O)c1c(CCC(=O)O)n(C)c2ccccc12,0%,Not Active,–,–
CCCCCCCCCCCCCCCCCCc1c(C(=O)O)n(C)c2ccccc12,0%,Not Active,–,–
CCCCCCCCCCCCCC(=O)c1c(C(=O)O)n(C)c2ccccc12,0%,–,8 µM,–
CCCCCCCCCCOc1ccccc1CCC(=O)c1c(C(=O)O)n(C)c2ccccc12,34%,–,34 µM,–
CCCCCCCCCCCCCCCCCC(=O)c1c(C(=O)O)n(CCCCCC)c2ccccc12,27%,–,9 µM,–
CCCCCCCCCCCCCCCCNC(=O)C1CCCN1 (configuration not stated),0%,–,13 µM,–
CCCCCCCCCCCC(=O)c1c(C(=O)O)n(CCOc2cccc(CC(=O)O)c2)c2ccccc12,0%,–,–,–
CCCCCCCCCCCCCCCCCC(=O)c1c(C(=O)O)n(C)c2ccccc12,0%,–,8 µM,–
CCCCCCCCCCCC(=O)c1c(C(=O)O)n(CCCCCC(=O)O)c2ccccc12,0%,–,8 µM,–
CCCCCCCCCCCC(=O)c1c(C(=O)O)n(C)c2ccc([N+](=O)[O-])cc12,10%,–,10 µM,–
CCCCCCCCCCCC(=O)c1c(C(=O)O)n(CCCCCCC(=O)O)c2ccccc12,0%,–,3 µM,–
CCCCCCCCCCCC(=O)c1c(C(=O)O)n(C)c2ccc(OC)cc12,0%,–,8 µM,–
CCCCCCCCCCCC(=O)c1c(C(=O)O)n(CCCCCCCCCCC(=O)O)c2ccccc12,0%,–,1.4 µM,–
CCCCCCCCCCCCCCCCCC(=O)c1c(C(=O)O)n(CCCCCCCC(=O)O)c2ccccc12,69%,–,1.4 µM,–
CCCCCCCCCCCC(=O)c1c(C(=O)O)n(C)c2cccc(Cl)c12,50%,–,9 µM,–
CCCCCCCCCCCC(=O)c1c(C(=O)O)n(CC(=O)O)c2ccccc12,0%,–,> 33 µM,39%
CCCCCCCCCCCC(=O)c1c(C(=O)O)n(Cc2ccc(/C=C/C(=O)O)cc2)c2ccccc12,0%,–,4.1 µM,–
CCCCCCCCCCCC(=O)c1c(C(=O)O)n(CCOc2ccc(CC(=O)O)cc2)c2ccccc12,0%,–,–,–
CCCCCCCCCCCCOc1ccccc1C(=O)c1c(C(=O)O)n(C)c2ccccc12,60%,–,–,–
CCCCCCCCCCCCCCCCCC(=O)c1c(CCC(=O)O)[nH]c2ccccc12,0%,Not Active,–,–
CCCCCCCCCC(=O)c1c(C(=O)O)n(C)c2ccccc12,0%,–,18 µM,–
CCCCCCCCCCCCCCCCCC(=O)c1c(C(=O)O)n(CCCCCCC)c2ccccc12,16%,–,> 10 µM,–
CCCCCCCCCCCC(=O)c1c(C(=O)O)n(CCCCCCCC(=O)O)c2ccccc12,0%,–,1.6 µM,–
